Test results: ChEMBL document CHEMBL1926550, “Synthesis and antibacterial activity of naphthyridone derivatives containing mono/difluoro-methyloxime pyrrolidine scaffolds” (2012)
≈ marks a conversion by molar mass, not a printed value.

Legend:
Format in all cases: functional
[1] = tested on: Enterococcus faecalis; experiment: Antibacterial activity against Enterococcus faecalis 09-1 after 18 hrs by two fold serial dilution method; conditions: 09-1, 18 h
Method in brief: (§1)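 Agar two-fold serial dilution in melted Mueller-Hinton agar, final concentrations 128 down to 0.008 μg/mL. Plates inoculated with 10⁴ cfu and incubated at 35 °C for 18 h. MIC taken as the lowest concentration giving no visible growth on the plate.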

[2] = tested on: Enterococcus faecium; experiment: Antibacterial activity against Enterococcus faecium 09-3 after 18 hrs by two fold serial dilution method; conditions: 09-3, 18 h; method in brief: as §1
[3] = tested on: Escherichia coli; experiment: Antibacterial activity against Escherichia coli 10-3 after 18 hrs by two fold serial dilution method; conditions: 10-3, 18 h; method in brief: as §1
[4] = tested on: Staphylococcus epidermidis; experiment: Antibacterial activity against methicillin-resistant Staphylococcus epidermidis 10-2 after 18 hrs by two fold serial dilution method; conditions: 10-2, 18 h
Method in brief: (§2)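 Agar two-fold serial dilution in melted Mueller-Hinton agar, 128 to 0.008 μg/mL. Plates inoculated with 10⁴ cfu, incubated 35 °C for 18 h. MIC taken as lowest concentration giving no visible growth on the plate.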

[5] = tested on: Pseudomonas aeruginosa; experiment: Antibacterial activity against Pseudomonas aeruginosa 10-1 after 18 hrs by two fold serial dilution method; conditions: 10-1, 18 h; method in brief: as §1
[6] = tested on: Staphylococcus aureus; experiment: Antibacterial activity against methicillin-resistant Staphylococcus aureus 10-4 after 18 hrs by two fold serial dilution method; conditions: 10-4, 18 h; method in brief: as §2
[7] = tested on: Pseudomonas aeruginosa; experiment: Antibacterial activity against Pseudomonas aeruginosa 10-3 after 18 hrs by two fold serial dilution method; conditions: 10-3, 18 h; method in brief: as §1
[8] = tested on: Klebsiella pneumoniae; experiment: Antibacterial activity against Klebsiella pneumoniae 09-2 after 18 hrs by two fold serial dilution method; conditions: 09-2, 18 h; method in brief: as §1
[9] = tested on: Staphylococcus epidermidis; experiment: Antibacterial activity against methicillin-sensitive Staphylococcus epidermidis 10-1 after 18 hrs by two fold serial dilution method; conditions: 10-1, 18 h; method in brief: as §1
[10] = tested on: Staphylococcus aureus; experiment: Antibacterial activity against methicillin-sensitive Staphylococcus aureus 10-6 after 18 hrs by two fold serial dilution method; conditions: 10-6, 18 h; method in brief: as §1
[11] = tested on: Klebsiella pneumoniae; experiment: Antibacterial activity against Klebsiella pneumoniae 10-3 after 18 hrs by two fold serial dilution method; conditions: 10-3, 18 h; method in brief: as §1
[12] = tested on: Enterococcus faecium; experiment: Antibacterial activity against Enterococcus faecium 09-5 after 18 hrs by two fold serial dilution method; conditions: 09-5, 18 h; method in brief: as §1
[13] = tested on: Staphylococcus aureus; experiment: Antibacterial activity against methicillin-sensitive Staphylococcus aureus 10-5 after 18 hrs by two fold serial dilution method; conditions: 10-5, 18 h; method in brief: as §1
[14] = tested on: Enterococcus faecium; experiment: Antibacterial activity against Enterococcus faecium 09-6 after 18 hrs by two fold serial dilution method; conditions: 09-6, 18 h; method in brief: as §1
[15] = tested on: Enterococcus faecalis; experiment: Antibacterial activity against Enterococcus faecalis 09-2 after 18 hrs by two fold serial dilution method; conditions: 09-2, 18 h; method in brief: as §1
[16] = tested on: Staphylococcus aureus; experiment: Antibacterial activity against Staphylococcus aureus ATCC 25923 after 18 hrs by two fold serial dilution method; conditions: ATCC 25923, 18 h; method in brief: as §1
[17] = tested on: Enterococcus faecium; experiment: Antibacterial activity against Enterococcus faecium 09-1 after 18 hrs by two fold serial dilution method; conditions: 09-1, 18 h; method in brief: as §1
[18] = tested on: Staphylococcus aureus; experiment: Antibacterial activity against methicillin-sensitive Staphylococcus aureus 10-1 after 18 hrs by two fold serial dilution method; conditions: 10-1, 18 h; method in brief: as §1
[19] = tested on: Escherichia coli; experiment: Antibacterial activity against Escherichia coli 09-2 after 18 hrs by two fold serial dilution method; conditions: 09-2, 18 h; method in brief: as §1
[20] = tested on: Staphylococcus aureus; experiment: Antibacterial activity against methicillin-sensitive Staphylococcus aureus 10-2 after 18 hrs by two fold serial dilution method; conditions: 10-2, 18 h; method in brief: as §1
[21] = tested on: Staphylococcus aureus; experiment: Antibacterial activity against methicillin-resistant Staphylococcus aureus 10-3 after 18 hrs by two fold serial dilution method; conditions: 10-3, 18 h; method in brief: as §2
[22] = tested on: Staphylococcus aureus; experiment: Antibacterial activity against methicillin-resistant Staphylococcus aureus 10-1 after 18 hrs by two fold serial dilution method; conditions: 10-1, 18 h; method in brief: as §2
[23] = tested on: Staphylococcus epidermidis; experiment: Antibacterial activity against methicillin-sensitive Staphylococcus epidermidis 10-2 after 18 hrs by two fold serial dilution method; conditions: 10-2, 18 h; method in brief: as §1
[24] = tested on: Pseudomonas aeruginosa; experiment: Antibacterial activity against Pseudomonas aeruginosa 10-2 after 18 hrs by two fold serial dilution method; conditions: 10-2, 18 h; method in brief: as §1
[25] = tested on: Staphylococcus aureus; experiment: Antibacterial activity against methicillin-resistant Staphylococcus aureus 10-2 after 18 hrs by two fold serial dilution method; conditions: 10-2, 18 h; method in brief: as §2
[26] = tested on: Escherichia coli; experiment: Antibacterial activity against Escherichia coli 10-2 after 18 hrs by two fold serial dilution method; conditions: 10-2, 18 h; method in brief: as §1
[27] = tested on: Staphylococcus aureus; experiment: Antibacterial activity against methicillin-sensitive Staphylococcus aureus 10-3 after 18 hrs by two fold serial dilution method; conditions: 10-3, 18 h; method in brief: as §1
[28] = tested on: Enterococcus faecium; experiment: Antibacterial activity against Enterococcus faecium 09-4 after 18 hrs by two fold serial dilution method; conditions: 09-4, 18 h; method in brief: as §1
[29] = tested on: Klebsiella pneumoniae; experiment: Antibacterial activity against Klebsiella pneumoniae 10-1 after 18 hrs by two fold serial dilution method; conditions: 10-1, 18 h; method in brief: as §1
[30] = tested on: Enterococcus faecium; experiment: Antibacterial activity against Enterococcus faecium 09-2 after 18 hrs by two fold serial dilution method; conditions: 09-2, 18 h; method in brief: as §1
[31] = tested on: Escherichia coli; experiment: Antibacterial activity against Escherichia coli ATCC 25922 after 18 hrs by two fold serial dilution method; conditions: ATCC 25922, 18 h; method in brief: as §1
[32] = tested on: Streptococcus pneumoniae; experiment: Antibacterial activity against Streptococcus pneumoniae 10-1 after 18 hrs by two fold serial dilution method; conditions: 10-1, 18 h; method in brief: as §1
[33] = tested on: Pseudomonas aeruginosa; experiment: Antibacterial activity against Pseudomonas aeruginosa ATCC 27853 after 18 hrs by two fold serial dilution method; conditions: ATCC 27853, 18 h; method in brief: as §1
[34] = tested on: Staphylococcus epidermidis; experiment: Antibacterial activity against methicillin-resistant Staphylococcus epidermidis 10-1 after 18 hrs by two fold serial dilution method; conditions: 10-1, 18 h; method in brief: as §2
[35] = tested on: Staphylococcus aureus; experiment: Antibacterial activity against methicillin-sensitive Staphylococcus aureus 10-4 after 18 hrs by two fold serial dilution method; conditions: 10-4, 18 h; method in brief: as §1
[36] = tested on: Escherichia coli; experiment: Antibacterial activity against Escherichia coli 09-1 after 18 hrs by two fold serial dilution method; conditions: 09-1, 18 h; method in brief: as §1
[37] = tested on: Escherichia coli; experiment: Antibacterial activity against Escherichia coli 09-3 after 18 hrs by two fold serial dilution method; conditions: 09-3, 18 h; method in brief: as §1
[38] = tested on: Escherichia coli; experiment: Antibacterial activity against Escherichia coli 10-1 after 18 hrs by two fold serial dilution method; conditions: 10-1, 18 h; method in brief: as §1

SMILES | MIC [1] [µg/mL] | MIC [2] [µg/mL] | MIC [3] [µg/mL] | MIC [4] [µg/mL] | MIC [5] [µg/mL] | MIC [6] [µg/mL] | MIC [7] [µg/mL] | MIC [8] [µg/mL] | MIC [9] [µg/mL] | MIC [10] [µg/mL] | MIC [11] [µg/mL] | MIC [12] [µg/mL] | MIC [13] [µg/mL] | MIC [14] [µg/mL] | MIC [15] [µg/mL] | MIC [16] [µg/mL] | MIC [17] [µg/mL] | MIC [18] [µg/mL] | MIC [19] [µg/mL] | MIC [20] [µg/mL] | other results
COc1c(N2C[C@@H]3CCCN[C@@H]3C2)c(F)cc2c(=O)c(C(=O)O)cn(C3CC3)c12 [MOXIFLOXACIN] | 8 (≈ 19.9 µM) | 2 (≈ 4.98 µM) | 4 (≈ 9.96 µM) | 1 (≈ 2.49 µM) | 0.5 (≈ 1.25 µM) | 8 (≈ 19.9 µM) | 4 (≈ 9.96 µM) | 16 (≈ 39.9 µM) | 2 (≈ 4.98 µM) | 0.008 (≈ 0.0199 µM) | 0.5 (≈ 1.25 µM) | 16 (≈ 39.9 µM) | 0.03 (≈ 0.0747 µM) | 0.125 (≈ 0.311 µM) | 16 (≈ 39.9 µM) | 0.008 (≈ 0.0199 µM) | 16 (≈ 39.9 µM) | 0.008 (≈ 0.0199 µM) | 32 (≈ 79.7 µM) | 4 (≈ 9.96 µM) | MIC [21]: 8 µg/mL (≈ 19.9 µM); MIC [22]: 8 µg/mL (≈ 19.9 µM); MIC [23]: 16 µg/mL (≈ 39.9 µM); MIC [24]: 16 µg/mL (≈ 39.9 µM); MIC [25]: 8 µg/mL (≈ 19.9 µM); MIC [26]: 0.5 µg/mL (≈ 1.25 µM); MIC [27]: 0.008 µg/mL (≈ 0.0199 µM); MIC [28]: 0.008 µg/mL (≈ 0.0199 µM); MIC [29]: 0.03 µg/mL (≈ 0.0747 µM); MIC [30]: 16 µg/mL (≈ 39.9 µM); MIC [31]: 0.008 µg/mL (≈ 0.0199 µM); MIC [32]: 0.008 µg/mL (≈ 0.0199 µM); MIC [33]: 1 µg/mL (≈ 2.49 µM); MIC [34]: 0.5 µg/mL (≈ 1.25 µM); MIC [35]: 0.008 µg/mL (≈ 0.0199 µM)
NCC1CN(c2ccc3c(=O)c(C(=O)O)cn(C4CC4)c3n2)C/C1=N\OCF (racemic) | 64 (≈ 164 µM) | 64 (≈ 164 µM) | > 128 | 64 (≈ 164 µM) | 2 (≈ 5.14 µM) | > 128 | 32 (≈ 82.2 µM) | > 128 | 16 (≈ 41.1 µM) | 0.125 (≈ 0.321 µM) | 4 (≈ 10.3 µM) | 16 (≈ 41.1 µM) | 0.125 (≈ 0.321 µM) | 1 (≈ 2.57 µM) | 64 (≈ 164 µM) | 0.25 (≈ 0.642 µM) | 64 (≈ 164 µM) | 0.03 (≈ 0.077 µM) | > 128 | 128 (≈ 329 µM) | MIC [36]: > 128 µg/mL; MIC [21]: > 128 µg/mL; MIC [22]: > 128 µg/mL; MIC [23]: 32 µg/mL (≈ 82.2 µM); MIC [24]: > 128 µg/mL; MIC [25]: 64 µg/mL (≈ 164 µM); MIC [26]: 4 µg/mL (≈ 10.3 µM); MIC [27]: 0.25 µg/mL (≈ 0.642 µM); MIC [28]: 2 µg/mL (≈ 5.14 µM); MIC [37]: > 128 µg/mL; MIC [29]: 0.5 µg/mL (≈ 1.28 µM); MIC [30]: 64 µg/mL (≈ 164 µM); MIC [31]: 0.06 µg/mL (≈ 0.154 µM); MIC [32]: 0.25 µg/mL (≈ 0.642 µM); MIC [38]: > 128 µg/mL; MIC [33]: 4 µg/mL (≈ 10.3 µM); MIC [34]: 32 µg/mL (≈ 82.2 µM); MIC [35]: 0.25 µg/mL (≈ 0.642 µM)
NCC1CN(c2nc3c(cc2F)c(=O)c(C(=O)O)cn3-c2ccc(F)cc2F)C/C1=N\OCF (racemic) | 32 (≈ 66.8 µM) | 32 (≈ 66.8 µM) | 32 (≈ 66.8 µM) | 8 (≈ 16.7 µM) | 4 (≈ 8.34 µM) | 64 (≈ 134 µM) | 32 (≈ 66.8 µM) | > 128 | 32 (≈ 66.8 µM) | 0.125 (≈ 0.261 µM) | 4 (≈ 8.34 µM) | 64 (≈ 134 µM) | 0.125 (≈ 0.261 µM) | 0.5 (≈ 1.04 µM) | 32 (≈ 66.8 µM) | 0.25 (≈ 0.521 µM) | 64 (≈ 134 µM) | 0.06 (≈ 0.125 µM) | > 128 | 4 (≈ 8.34 µM) | MIC [36]: 128 µg/mL (≈ 267 µM); MIC [21]: 64 µg/mL (≈ 134 µM); MIC [22]: 64 µg/mL (≈ 134 µM); MIC [23]: 32 µg/mL (≈ 66.8 µM); MIC [24]: > 128 µg/mL; MIC [25]: 16 µg/mL (≈ 33.4 µM); MIC [26]: 4 µg/mL (≈ 8.34 µM); MIC [27]: 0.125 µg/mL (≈ 0.261 µM); MIC [28]: 0.5 µg/mL (≈ 1.04 µM); MIC [37]: > 128 µg/mL; MIC [29]: 0.5 µg/mL (≈ 1.04 µM); MIC [30]: 64 µg/mL (≈ 134 µM); MIC [31]: 0.125 µg/mL (≈ 0.261 µM); MIC [32]: 0.125 µg/mL (≈ 0.261 µM); MIC [38]: 128 µg/mL (≈ 267 µM); MIC [33]: 16 µg/mL (≈ 33.4 µM); MIC [34]: 4 µg/mL (≈ 8.34 µM); MIC [35]: 0.125 µg/mL (≈ 0.261 µM)
